Source: ChEMBL document CHEMBL2093137, “WHO-TDR NTD Screening”
In brackets after ≈: the same amount, converted by molar mass.

Columns and labels:
Schistosoma mansoni [1] = assay: (§1) WHO-TDR: Schistosomiasis; format: functional; design: concentration or dose not given beside the values
How it was run: (§2)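 Percent inhibition and IC50 describe activity against whole Schistosoma mansoni worms of the Puerto Rican strain, tested as larvae and/or adults. The compounds screened were a diverse set of 10,000 from Life Chemicals, filtered for drug-likeness and reactive groups. Testing followed previously published standard procedures, with a reference drug as positive control.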

Trypanosoma cruzi = assay: WHO-TDR: Chagas disease; format: functional, organism-based, Homo sapiens; conditions: MRC5
How it was run: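 A diverse library of 10,000 compounds from Life Chemicals, filtered for drug-likeness and reactive groups, was screened against intracellular amastigotes of Trypanosoma cruzi Tulahuen CL2 beta-galactosidase strain. The parasites were grown in MRC-5SV2 human lung fibroblast host cells, and a reference drug served as positive control under previously published standard procedures. Antiparasitic potency is given as IC50.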

[2] = test system: Trypanosoma brucei brucei; assay: WHO-TDR: Human African Trypanosomiasis (HAT); format: functional, organism-based; conditions: Squib-427
How it was run: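 Bloodstream forms of the Trypanosoma brucei Squib 427 strain were tested in a whole-organism screen with a diverse library from Life Chemicals of 10,000 compounds. Before screening, the library was filtered for drug-likeness and for reactive groups. The assay used previously published standard procedures and included reference drugs as positive controls. Potency against the parasite is expressed as IC50.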

Leishmania infantum = assay: WHO-TDR: Leishmaniasis; format: functional, organism-based, Mus musculus; conditions: Macrophage
How it was run: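 Following previously published standard procedures, a whole-organism screen was run on Leishmania infantum MHOM/MA(BE)/67 amastigotes within murine peritoneal macrophages, with a reference drug as positive control. The 10,000 compounds tested formed a diverse Life Chemicals library filtered for drug-likeness and reactive groups. Potency against the parasite is reported as IC50.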

Onchocerca lienalis = assay: WHO-TDR: Onchocerciasis; format: functional; design: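 at 12.5 µM on microfilariae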
How it was run: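 Percent inhibition and IC50 describe activity against microfilariae of Onchocerca ochengi or Onchocerca lienalis, used as animal-pathogen substitutes for the human parasite. The compounds tested made up a 10,000-member diverse library from Life Chemicals.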

Brugia malayi [3] = assay: (§3) WHO-TDR: Lymphatic Filariasis; format: functional, organism-based;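 for % Inhibition: tested at 10 µM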
How it was run: (§4)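 The screening set was a 10,000-compound diverse library from Life Chemicals, filtered for drug-likeness and for reactive groups. It was run against Brugia malayi microfilariae as whole organisms, using previously published standard procedures. Reference drugs acted as positive controls, and activity is reported both as percent inhibition and as IC50.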

Brugia malayi [4] = assay: as §3; format: functional; design: concentration or dose not given beside the values; how it was run: as §4
Plasmodium falciparum K1 = assay: WHO-TDR: Malaria; format: functional, organism-based, Homo sapiens; conditions: Erythrocyte
How it was run: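 Following previously published standard procedures, with a reference drug serving as positive control, compounds were tested on the Plasmodium falciparum K1 strain inside human red blood cells. The 10,000-compound diverse set came from Life Chemicals after filtering for drug-likeness and reactive groups. Potency against the parasite appears as IC50.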

Brugia malayi [5] = assay: as §3; format: functional; design: concentration or dose not given beside the values; how it was run: as §4; remark: listed apart in the source
[6] = WHO-TDR: Cytotoxicity; format: toxicity, cell-based; conditions: human, MRC5 cells
Schistosoma mansoni [7] = assay: as §1; format: functional, organism-based; how it was run: as §2

Row | SMILES | % Inhibition (Schistosoma mansoni [1]) | IC50 (Trypanosoma cruzi) | IC50 [2] | IC50 (Leishmania infantum) | % Inhibition (Onchocerca lienalis) | IC50 (Brugia malayi [3]) | % Inhibition (Brugia malayi [4]) | IC50 (Plasmodium falciparum K1) | % Inhibition (Brugia malayi [5]) | IC50 [6] | IC50 (Schistosoma mansoni [7])
1 | COC(=O)c1c(NC(=O)c2cc3ccccc3oc2=O)sc2c1CCN(Cc1ccccc1)C2 | 0% | 0.637 µg/mL (≈ 1.34 µM) | > 15.3 µg/mL | 4.96 µg/mL (≈ 10.5 µM) | 0% | 2.97 µM | 100% | > 15.3 µg/mL | 100% | 8.92 µg/mL (≈ 18.8 µM) | 
2 | CCc1ccc(NC(=O)c2oc3ccccc3c2NC(=O)Cc2cccs2)cc1 | 100% | > 12.1 µg/mL | > 12.1 µg/mL | > 12.1 µg/mL | 0% |  |  | > 12.1 µg/mL |  | > 12.1 µg/mL | 6.5 µM
3 | C=CCN(CC=C)S(=O)(=O)c1ccc(C(=O)Nc2nc3ccc(C(C)C)cc3s2)cc1 | 100% | 4.48 µg/mL (≈ 9.84 µM) | > 11 µg/mL | > 11 µg/mL | 0% |  |  | > 11 µg/mL |  | > 11 µg/mL | 5.7 µM
4 | O=C(CSc1nncc(=O)[nH]1)Nc1cc(C(F)(F)F)ccc1Cl | 100% | > 10.9 µg/mL | > 10.9 µg/mL | > 10.9 µg/mL | 0% |  |  | > 10.9 µg/mL |  | > 10.9 µg/mL | 6.3 µM
5 | COc1ccc(N2CCCS2(=O)=O)cc1NC(=O)c1cc(Cl)ccc1OC | 100% | 5.04 µg/mL (≈ 12.3 µM) | 4.31 µg/mL (≈ 10.5 µM) | 0.399 µg/mL (≈ 0.971 µM) | 13.3% |  |  | > 12.3 µg/mL |  | > 12.3 µg/mL | 4.3 µM
6 | Cn1ncc2c(N3CCOCC3)nc(NCCc3c[nH]c4ccccc34)nc21 [TDR79432] | 100% | 2.69 µg/mL (≈ 7.11 µM) | > 11.3 µg/mL | > 11.3 µg/mL | 0% |  |  | 5.13 µg/mL (≈ 13.6 µM) |  | 3.75 µg/mL (≈ 9.93 µM) | 3.8 µM
7 | O=C(Nc1nnc(S)s1)c1cc(Br)ccc1Cl | 0% | > 10.5 µg/mL | > 10.5 µg/mL | > 10.5 µg/mL | 0% | 0.853 µM | 0% | > 10.5 µg/mL | 100% | > 10.5 µg/mL | 
8 | CCN(c1ccccc1)S(=O)(=O)c1ccc(C(=O)Nc2sc3c(c2C(=O)NC)CCCC3)cc1 | 100% | 5.24 µg/mL (≈ 10.5 µM) | > 11 µg/mL | > 11 µg/mL | 13.3% |  |  | 7.35 µg/mL (≈ 14.8 µM) |  | > 11 µg/mL | 9.9 µM
9 | CCN(CC)c1cc(C)nc(Nc2ccc(NC(=O)c3c(F)cccc3F)cc2)n1 | 100% | 0.26 µg/mL (≈ 0.632 µM) | 3.63 µg/mL (≈ 8.81 µM) | 3.9 µg/mL (≈ 9.49 µM) | -1% |  |  | 0.77 µg/mL (≈ 1.87 µM) |  | 2.86 µg/mL (≈ 6.95 µM) | 7.4 µM
10 | Cc1ccc(NC(=O)CSc2nncc(=O)[nH]2)cc1Cl | 100% | 2.99 µg/mL (≈ 9.61 µM) | 2.91 µg/mL (≈ 9.37 µM) | > 9.32 µg/mL | 0% |  |  | 3.64 µg/mL (≈ 11.7 µM) |  | 2.55 µg/mL (≈ 8.2 µM) | 4.5 µM
11 | CN(C)CCCN(C(=O)/C=C/c1ccccc1Cl)c1nc2cc3c(cc2s1)OCO3 | 100% | 0.408 µg/mL (≈ 0.919 µM) | 0.428 µg/mL (≈ 0.964 µM) | 0.467 µg/mL (≈ 1.05 µM) | 0% |  |  | 1.44 µg/mL (≈ 3.25 µM) |  | 0.462 µg/mL (≈ 1.04 µM) | 4.3 µM
12 | CCOc1ccc(C(=O)Nc2ccc(Nc3nc(C)cc(N(CC)CC)n3)cc2)cc1OCC | 100% | 0.428 µg/mL (≈ 0.922 µM) | 4.4 µg/mL (≈ 9.49 µM) | 4.5 µg/mL (≈ 9.71 µM) | 20% |  |  | 0.51 µg/mL (≈ 1.1 µM) |  | 3.94 µg/mL (≈ 8.5 µM) | 8.3 µM
13 | O=C(CSc1nncc(=O)[nH]1)Nc1ccc(Br)cc1 | 100% | 2.82 µg/mL (≈ 8.26 µM) | 3.24 µg/mL (≈ 9.49 µM) | > 10.2 µg/mL | 0% |  |  | 0.966 µg/mL (≈ 2.83 µM) |  | 1.76 µg/mL (≈ 5.15 µM) | 5.2 µM
14 | CN(C)CCCN(C(=O)c1cc(-c2cccs2)nc2ccccc12)c1nc2c(F)cccc2s1 | 100% | 4.32 µg/mL (≈ 8.81 µM) | 0.383 µg/mL (≈ 0.781 µM) | 5.12 µg/mL (≈ 10.4 µM) | 0% |  |  | 1.2 µg/mL (≈ 2.44 µM) |  | 4.21 µg/mL (≈ 8.58 µM) | 4.3 µM
15 | COc1ccc(C(=O)C[n+]2cc(-c3ccc(OC)cc3)n3c2CCCCC3)cc1 | 50% | < 0.141 µg/mL | 3.73 µg/mL | 4.58 µg/mL | 0% | 2.99 µM | 50% | 0.505 µg/mL | 99% | 0.572 µg/mL | 
16 | CCOC(=O)c1c(NC(=O)C(C)Sc2nnc(NC(C)=O)s2)sc2c1CCCC2 (centres undefined) | 100% | > 13.6 µg/mL | > 13.6 µg/mL | > 13.6 µg/mL | 0% |  |  | > 13.6 µg/mL |  | > 13.6 µg/mL | 9.8 µM
17 | Cc1ccc(NC(=O)c2oc3ccccc3c2NC(=O)CC(c2ccccc2)c2ccccc2)cc1C | 100% | > 14.7 µg/mL | > 14.7 µg/mL | 4.75 µg/mL (≈ 9.71 µM) | 0% |  |  | > 14.7 µg/mL |  | > 14.7 µg/mL | 6.7 µM
18 | CCSc1nnc(NC(=O)CSc2nncc(=O)[nH]2)s1 | 100% | 3.09 µg/mL (≈ 9.35 µM) | 3.13 µg/mL (≈ 9.49 µM) | 3.21 µg/mL (≈ 9.71 µM) | 0% |  |  | > 9.91 µg/mL |  | 1.95 µg/mL (≈ 5.92 µM) | 5.2 µM
19 | CCOc1ccc(NC(=O)CSc2nncc(O)n2)cc1 | 100% | 3.3 µg/mL (≈ 10.8 µM) | 2.53 µg/mL (≈ 8.27 µM) | > 9.19 µg/mL | 0% |  |  | 0.566 µg/mL (≈ 1.85 µM) |  | 3.01 µg/mL (≈ 9.83 µM) | 5.8 µM
20 | COc1cc(C)c(Cl)cc1S(=O)(=O)Nc1ccc(Nc2nc(C)cc(N3CCOCC3)n2)cc1 | 100% | > 15.1 µg/mL | > 15.1 µg/mL | > 15.1 µg/mL | 46.7% |  |  | > 15.1 µg/mL |  | > 15.1 µg/mL | 5.1 µM
21 | O=C(Nc1cc2ccccc2cc1NC(=O)c1ccc2c(c1)OCCO2)c1ccc2c(c1)OCCO2 | 100% | > 14.5 µg/mL | > 14.5 µg/mL | > 14.5 µg/mL | 13.3% |  |  | > 14.5 µg/mL |  | > 14.5 µg/mL | 8.8 µM
